The values below come from publication PMC3483595 (ChemMedChem, 2012).

In brackets after ≈: the same amount, converted by molar mass. Several values for one entry are separate records, joined by “and”; a condition that tells them apart may be missing. Equal values may be shown once. Read-outs that look alike come from different tables or passages of the source.

The test system of test [1] is B. subtilis 168. The experiment in a line: Plate assay of bacterial growth. It is filed as cell-based. As to conditions: for MIC, B. subtilis 168: plate assay, overnight incubation. The method, boiled down: (§1)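 Exponential-phase cells (OD600 0.5) were mixed into LB with 0.2% glucose and 0.75% soft agar and poured as a lawn. Test compound (1 µL; water- or DMSO-dissolved) was spotted on the set surface and plates were incubated overnight at 37°C. The MIC was the concentration giving a clear growth-inhibition zone relative to the surrounding lawn.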

In a further test the test system is E. coli MC4100. As to the kind of experiment: Plate assay of bacterial growth. Type of test: cell-based. As to conditions: wild-type, overnight incubation. In a few lines:
as §1

The target of test [2] is T1, EcSecA translocation ATPase (Escherichia coli, UniProt P10408). The experiment in a line: Translocation ATPase assay of SecA with membrane and proOmpA. Type of test: biochemical. As to conditions: read-out: IC50, EcSecA translocation ATPase. The method, boiled down:
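Purified full-length E. coli SecA (1.5 µg per 50 µL) was combined with 3 µg urea-washed BA13 membrane plus 1 µg purified proOmpA precursor. Reaction: 1.2 mM ATP, ovalbumin, Tris-HCl pH 7.6, KCl, NH4Cl, Mg(OAc)2, DTT, 40°C within the linear range. Released phosphate was read at 660 nm and expressed as % remaining activity versus control; at least triplicate.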

For test [3], the system named is SecA-dependent protein translocation. As to the kind of experiment: SecA-dependent in vitro translocation of proOmpA into membrane vesicles. Type of test: biochemical, E. coli. As to conditions: read-out: IC50, in vitro translocation of proOmpA into membrane vesicles; 35S-labeled proOmpA.
The subject of test [4] is E. coli NR698. As to the kind of experiment: Plate assay of bacterial growth. Type of test: cell-based. As to conditions: for MIC, E. coli NR698: plate assay, leaky mutant, overnight incubation.
A further test has as its target BsSecA intrinsic ATPase (Bacillus subtilis, UniProt P28366). As to the kind of experiment: Intrinsic ATPase assay of full-length BsSecA. Type of test: biochemical. As to conditions: read-out: IC50, BsSecA intrinsic ATPase; full-length B. subtilis SecA. In a few lines: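 Full-length B. subtilis SecA was overexpressed from pT7div and purified, then used at 1.5 µg per 50 µL reaction in solution without membranes. Phosphate release was read at 660 nm and expressed as % remaining activity versus control; at least triplicate.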

The next test addresses F1F0-ATPase (Escherichia coli, UniProt P0ABB0+P0ABB4). As to the kind of experiment: F1F0-proton ATPase activity assay. Type of test: biochemical. As to conditions: read-out: IC50, F1F0-ATPase; E. coli F1F0-proton ATPase in liposomes. In a few lines: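 F1F0-ATPase from E. coli KY7485 membranes was partially purified by sucrose gradient and reconstituted into liposomes by dialysis. Released phosphate was read photometrically at 660 nm. Activity was expressed as % of the no-inhibitor control; at least triplicate.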

A further test addresses EcSecA membrane ATPase (Escherichia coli, UniProt P10408). As to the kind of experiment: Membrane ATPase assay of SecA with urea-washed BA13 membrane. As to conditions: read-out: IC50, EcSecA membrane ATPase. Type of test: biochemical. The method, boiled down: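 Purified full-length E. coli SecA (1.5 µg per 50 µL) was combined with 3 µg urea-washed membrane from E. coli BA13 (MC4100 secA13(am) supF(ts)). Phosphate was read at 660 nm and expressed as % of the no-inhibitor control; at least triplicate.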

A further test deals with SecA ATPase. As to the kind of experiment: Kinetic experiments versus ATP. As to conditions: low ATP concentrations, data not shown. Type of test: biochemical.
The target of another test is EcN68 SecA ATPase (Escherichia coli, UniProt P10408). The experiment in a line: biochemical. Type of test: biochemical.
Test [5] has as its system E. coli NR698. As to the kind of experiment: Liquid culture growth assay. Type of test: cell-based. As to conditions: 50 µM, data not shown.
Test [6] relates to B. subtilis 168. The experiment in a line: Bactericidal effect assay. It is filed as cell-based. As to conditions: 100 µM, one-hour treatment, exponential-phase cells. The method, boiled down: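 Exponential-phase cultures (OD600 0.5) in LB with 0.2% glucose were exposed to test compound, with water as the control, for 1 h at 37°C. Cultures were serially diluted and spread on LB plates. Surviving CFU were counted after overnight growth at 37°C, and the effect was expressed as the drop in log CFU. At least triplicate; standard error of the mean.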

In test [7] the test system is E. coli NR698. The experiment in a line: Bactericidal effect assay. As to conditions: 100 µM, one-hour treatment, exponential-phase cells. Type of test: cell-based.
The test system of test [8] is SecA-dependent protein translocation. As to conditions: read-out: IC50, in vitro protein translocation; cited from earlier work.
Test [9] deals with T1, EcSecA translocation ATPase. As to conditions: read-out: IC50, translocation ATPase of SecA; cited from earlier work.
For test [10] the following is noted: cited from earlier work.

T1 sequence (P10408 whole entry): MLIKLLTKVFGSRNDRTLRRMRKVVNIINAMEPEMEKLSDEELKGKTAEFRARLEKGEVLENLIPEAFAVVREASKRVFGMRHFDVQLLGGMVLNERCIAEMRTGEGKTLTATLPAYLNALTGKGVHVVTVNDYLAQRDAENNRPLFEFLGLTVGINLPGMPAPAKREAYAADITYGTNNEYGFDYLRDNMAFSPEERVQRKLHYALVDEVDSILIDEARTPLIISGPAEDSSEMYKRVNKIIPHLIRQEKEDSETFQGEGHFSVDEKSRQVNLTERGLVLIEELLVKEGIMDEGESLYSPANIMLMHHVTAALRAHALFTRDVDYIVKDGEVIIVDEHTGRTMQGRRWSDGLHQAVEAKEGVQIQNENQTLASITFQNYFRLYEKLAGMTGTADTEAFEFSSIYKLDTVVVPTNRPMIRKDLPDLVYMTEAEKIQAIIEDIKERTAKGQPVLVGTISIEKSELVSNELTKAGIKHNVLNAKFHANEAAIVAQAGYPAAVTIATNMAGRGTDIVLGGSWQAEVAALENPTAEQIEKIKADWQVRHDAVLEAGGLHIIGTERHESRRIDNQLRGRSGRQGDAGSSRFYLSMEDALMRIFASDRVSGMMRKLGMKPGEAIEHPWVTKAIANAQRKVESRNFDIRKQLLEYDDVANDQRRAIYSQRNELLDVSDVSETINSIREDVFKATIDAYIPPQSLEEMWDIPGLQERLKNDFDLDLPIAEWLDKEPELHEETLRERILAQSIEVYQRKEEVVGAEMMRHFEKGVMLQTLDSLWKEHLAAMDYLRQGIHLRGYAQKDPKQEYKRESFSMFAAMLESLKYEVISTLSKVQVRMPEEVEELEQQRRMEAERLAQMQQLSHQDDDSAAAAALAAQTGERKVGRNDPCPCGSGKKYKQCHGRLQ
Sequence of BsSecA intrinsic ATPase (P28366 whole entry): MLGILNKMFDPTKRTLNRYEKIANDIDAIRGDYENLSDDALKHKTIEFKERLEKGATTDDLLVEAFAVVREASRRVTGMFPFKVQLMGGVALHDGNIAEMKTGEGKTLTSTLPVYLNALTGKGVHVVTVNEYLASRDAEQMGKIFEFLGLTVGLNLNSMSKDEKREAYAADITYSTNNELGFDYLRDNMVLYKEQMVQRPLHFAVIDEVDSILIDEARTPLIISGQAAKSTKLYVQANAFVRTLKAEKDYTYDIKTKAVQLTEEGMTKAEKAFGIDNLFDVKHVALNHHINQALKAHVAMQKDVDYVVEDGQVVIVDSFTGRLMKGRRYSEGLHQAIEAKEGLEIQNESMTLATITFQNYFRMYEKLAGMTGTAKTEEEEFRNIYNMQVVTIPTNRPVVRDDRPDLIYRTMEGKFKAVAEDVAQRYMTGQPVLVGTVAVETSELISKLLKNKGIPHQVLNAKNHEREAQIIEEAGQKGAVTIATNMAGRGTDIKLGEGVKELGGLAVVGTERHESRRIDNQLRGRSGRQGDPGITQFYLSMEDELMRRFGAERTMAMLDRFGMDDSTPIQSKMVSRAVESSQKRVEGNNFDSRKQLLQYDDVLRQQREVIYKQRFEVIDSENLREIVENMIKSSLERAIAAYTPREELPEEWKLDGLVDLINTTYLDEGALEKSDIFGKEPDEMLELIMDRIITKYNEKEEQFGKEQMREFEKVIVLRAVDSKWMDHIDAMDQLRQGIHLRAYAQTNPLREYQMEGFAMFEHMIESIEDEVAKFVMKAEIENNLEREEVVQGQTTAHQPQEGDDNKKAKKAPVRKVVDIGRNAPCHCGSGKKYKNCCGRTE
Sequence of EcN68 SecA ATPase (P10408 1-610): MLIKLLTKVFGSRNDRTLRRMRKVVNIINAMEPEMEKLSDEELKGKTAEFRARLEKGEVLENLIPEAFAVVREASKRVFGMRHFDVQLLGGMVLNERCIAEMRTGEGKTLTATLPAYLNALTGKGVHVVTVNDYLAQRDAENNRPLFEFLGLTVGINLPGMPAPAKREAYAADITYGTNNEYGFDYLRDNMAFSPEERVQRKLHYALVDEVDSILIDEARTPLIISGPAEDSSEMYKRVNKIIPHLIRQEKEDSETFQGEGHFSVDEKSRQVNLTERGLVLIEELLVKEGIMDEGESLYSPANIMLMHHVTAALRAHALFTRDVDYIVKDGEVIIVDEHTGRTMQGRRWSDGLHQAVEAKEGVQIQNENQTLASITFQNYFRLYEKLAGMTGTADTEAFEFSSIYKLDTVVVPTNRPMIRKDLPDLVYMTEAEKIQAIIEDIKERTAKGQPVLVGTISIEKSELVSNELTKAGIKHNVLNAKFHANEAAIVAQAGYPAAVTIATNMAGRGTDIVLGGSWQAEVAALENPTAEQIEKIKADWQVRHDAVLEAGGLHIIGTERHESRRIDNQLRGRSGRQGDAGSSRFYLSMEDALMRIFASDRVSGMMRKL
Sequence of EcSecA membrane ATPase (P10408 whole entry): as the sequence (P10408 whole entry) above

For the compound `O=C([O-])c1ccccc1-c1c2ccc(=O)c(I)c-2oc2c(I)c([O-])ccc12.[Na+].[Na+]` [DI, Diiodofluorescein], the “MIC, B. subtilis 168” value in the test with B. subtilis 168 [1] is 1000 µM. Moreover, the “MIC, E. coli MC4100” value against E. coli MC4100 is greater than 3000 µM.

A word on the IC50: it is the concentration at which inhibition is half-maximal. For `O.O=C([O-])c1ccccc1-c1c2cc(I)c(=O)c(I)c-2oc2c(I)c([O-])c(I)cc12.[Na+].[Na+]` [EB, Erythrosin B], the IC50 is 10 µM in test [2]; 4 µM in test [3]; 70 µM at BsSecA intrinsic ATPase; roughly 30 µM at F1F0-ATPase; 12 µM on EcSecA membrane ATPase. The “MIC, E. coli NR698” value in the test with E. coli NR698 [4] fell in the range of 250 to 500 µM. For the same compound, the “MIC, B. subtilis 168” value in the test with B. subtilis 168 [1] lay within 250 to 500 µM. Also, in the test with E. coli MC4100, the “MIC, E. coli MC4100” value is greater than 10000 µM. The “Mode of inhibition against ATP” value in the test on SecA ATPase is given as “competitive inhibitors against ATP”.

For orientation: MIC means the smallest concentration in the dilution series that meets the test's criterion for growth inhibition. `O=C1OC2(c3ccccc31)c1cc(Br)c(O)c(Br)c1Oc1c2cc(Br)c(O)c1Br` [EY, Eosin Y] yielded an IC50 on EcN68 SecA ATPase of 25 µM. Further, the MIC was 1000 to 2500 µM (≈ 648 to 1620 µg/mL) in the test on E. coli NR698 [4] (Escherichia coli, NR698, read-out: MIC, E. coli NR698) and 2500 µM (≈ 1620 µg/mL) with B. subtilis 168 [1] (Bacillus subtilis, 168, read-out: MIC, B. subtilis 168).

Regarding `O=C1OC2(c3cc(I)c(O)c(I)c3Oc3c2cc(I)c(O)c3I)c2c(Cl)c(Cl)c(Cl)c(Cl)c21` [RB, Rose Bengal], in the test with E. coli NR698 [5], the “Inhibition of growth in liquid culture” value was “completely inhibits”. Moreover, the IC50 in [3] was 0.25 µM and ~0.25 µM; on BsSecA intrinsic ATPase it was 7 µM; at F1F0-ATPase, roughly 10 µM. Besides, the “Decrease of cell survival (CFU)” value in the test on B. subtilis 168 [6] is roughly 8 log units; with E. coli NR698 [7], “about 10 log units”. In addition, the “MIC, E. coli NR698” value in the test with E. coli NR698 [4] was 3.1 µM (≈ 3.02 µg/mL). Further, the “MIC, B. subtilis 168” value in the test with B. subtilis 168 [1] stood at 3.1 µM (≈ 3.02 µg/mL). In the test on E. coli MC4100, the “MIC, E. coli MC4100” value is greater than 1000 µM. In addition, the “Mode of inhibition against ATP” value with SecA ATPase was “competitive inhibitors against ATP”.

As to `[N-]=[N+]=[N-].[Na+]` [Sodium azide], the “Inhibition of the intrinsic ATPase of SecA” value on EcN68 SecA ATPase (at concentrations as high as 10 mM, cf. Table 1 EcN68) was “not inhibited”. For the same compound, the values for the IC50 in test [8] and in test [9] were 600 µM and 5000 µM, respectively.

As to `C/C=C/[C@H]1C(C)=C[C@H]2C[C@H](C)[C@H](O)C[C@H]2[C@]1(C)/C=C(C)/C=C/C(=O)O` [pannomycin], the “MIC, antibacterial activity” value in [10] is “mM range”.

Regarding Dinitrofluorescein [DN], in the test with E. coli NR698 [4], the “MIC, E. coli NR698” value lay within 10000 to 20000 µM. Moreover, the “MIC, B. subtilis 168” value against B. subtilis 168 [1] was 10000 µM.
